According to the array DNA melting data of Ke et al. (doi:10.1101/2024.01.08.574731):

How the values were obtained:
[1] = folding enthalpy; higher = less favourable; fluorescence melt of hairpins on a sequencing array, two-state fit; settings: sodium 0.088 M
Method in brief: (§1)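 Cy3 fluorescence of library hairpins on a sequenced MiSeq flow cell, with annealed Cy3 and quencher oligos, was imaged in 50 mM Na-HEPES pH 8.0, 25 mM NaCl in 2.5 °C steps up to 60 °C. Signals were normalised to pre-quench Cy3 and to control variants. Melting temperature and folding enthalpy came from bootstrapped two-state fits, inverse-variance combined over four replicates. Fitted temperatures were raised by 9.35 °C to match UV melts.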

[2] = melting temperature; fluorescence melt of hairpins on a sequencing array, two-state fit, raised by 9.35 °C to match UV melts; settings: sodium 0.088 M
Method in brief: as §1

Sequence	folding enthalpy [1]	Tm [2]
GCACTCGAAAGAGGTGC ((((((....))).)))	-29.1 kcal/mol	54.4 °C
GATCCAGGAATGGATC ((((((....))))))	-40.6 kcal/mol	54 °C
GTGCCTGGAAACAGACAC (((.(((....))).)))	-28.6 kcal/mol	46.9 °C
GTTGTCGAAAGACATAAC ((((((....)))..)))	-13.3 kcal/mol	32.6 °C
GGCAACGGAAACGTTACC ((.((((....)))).))	-29.8 kcal/mol	45.1 °C
CCTGAGAAATCAGG (((((....)))))	-19.4 kcal/mol	44.8 °C
GCTTCACGAAAGTGAGC (((.(((....))))))	-17.8 kcal/mol	51 °C
GCTCGGCGAAAGCTTAGC (((..((....))..)))	-15.3 kcal/mol	40.9 °C
GAGTGAGAAATCACTC ((((((....))))))	-34.3 kcal/mol	53.7 °C
GAAAACGGAAACGTTTCC (.(((((....))))).)	-15.1 kcal/mol	34.1 °C
GCACCACGAAAGTGATGC (((.(((....))).)))	-36.5 kcal/mol	55.7 °C
GGCTCGGGAAACTGGGCC (((.(.(....).).)))	-36.7 kcal/mol	48.9 °C
GCGTGCCCACGC ((((....))))	-26.6 kcal/mol	60.2 °C
GATCTATAAGTAGATC ((((((....))))))	-35.6 kcal/mol	41.6 °C
CGCTCGGAAACGAGGGCG ((((((....)))..)))	-12.4 kcal/mol	51.7 °C
GACTGACCGAAAGGTGTC (((..(((....))))))	-16.9 kcal/mol	41.4 °C
GTTTGCGGAAACGTAGAC ((.(.((....)).).))	-20.5 kcal/mol	30.7 °C
GTCCTGGGAAACTAGGGC (.(((.(....).))).)	-28.8 kcal/mol	40 °C
GATCCAGTCTGGATC ((((((...))))))	-38.1 kcal/mol	55.1 °C
GTCGCTGCGAAAGCAGAC (((..(((....))))))	-10 kcal/mol	38.5 °C
GTGATAGGAAACTACCAC (((.(((....))).)))	-27.3 kcal/mol	33.5 °C
GATCAAGAGTTTGATC ((((((....))))))	-29.6 kcal/mol	41.4 °C
GGGATAGGAAACTATCCC (((((((....)))))))	-42.8 kcal/mol	59.2 °C
GCGGGTGGAAACATCCGC ((((.((....)).))))	-43 kcal/mol	64 °C

Sequence	folding enthalpy [1]	Tm [2]
GGTAGACCGAAAGGTACC (((..(((....))))))	-19.8 kcal/mol	38 °C
GTAAAACGAAAGTTCTAC (((.(((....))).)))	-13.9 kcal/mol	27.6 °C
GAATAGGAAACTATTC ((((((....))))))	-31 kcal/mol	40.7 °C
GATCTTGCGTAAGATC ((((((....))))))	-39.6 kcal/mol	43.6 °C
GATCAAAGGATTGATC ((((((....))))))	-19.1 kcal/mol	40.9 °C
GCAAACCGAAAGGTATGC (((.(((....))).)))	-37.5 kcal/mol	53.4 °C
CGAGACGGAAACGTGTCG (((.(((....))).)))	-37.6 kcal/mol	52.1 °C
GAGCCAGCGAAAGCTCTC (((..(((....))))))	-10.3 kcal/mol	34.8 °C
GATCGTAGGCACGATC ((((((....))))))	-37 kcal/mol	54.2 °C
GATCGCCGGCGCGATC ((((((....))))))	-34.1 kcal/mol	61.1 °C
GGCTAACGAAAGTTGGCC (((.(((....))).)))	-44.2 kcal/mol	60.1 °C
GTGAACGAAAGTTCCAC ((((((....))).)))	-15.9 kcal/mol	39.9 °C
GCGTTGTGACGC ((((....))))	-31.6 kcal/mol	59 °C
GAATCGGGAAACCGACTC ((.((((....)))).))	-20.4 kcal/mol	35.1 °C
GACTGACGAAAGTCGGTC (((.(((....))).)))	-37.2 kcal/mol	62 °C
GAATGCGAAAGCATCTTC ((((((....)))..)))	-23.4 kcal/mol	53 °C
GCGACAGGAAACTACCGC (((..((....))..)))	-20.5 kcal/mol	31.6 °C
GTGAGCGCGAAAGCGCAC (((..(((....))))))	-11.1 kcal/mol	52.2 °C
GAGGAGAAATCCTC (((((....)))))	-21.8 kcal/mol	43.4 °C
GTATTGCGAAAGCATAC (((.(((....))))))	-12.2 kcal/mol	45 °C
GACGCTGGAAACGGCGTC (((((.(....).)))))	-44.2 kcal/mol	64.9 °C
GCTAGTCGAAAGACAGC (((.(((....))))))	-24.8 kcal/mol	52.1 °C
GTTTGGGGAAACCCAAGC (.(((((....))))).)	-21.9 kcal/mol	43.5 °C
GATCCGGATGCGGATC ((((((....))))))	-35.4 kcal/mol	58.5 °C

Sequence	folding enthalpy [1]	Tm [2]
GCCTGCGAAAGCAAAGGC ((((((....)))..)))	-26.9 kcal/mol	59.3 °C
GGATCGGAAACGATCC ((((((....))))))	-28.6 kcal/mol	66.2 °C
GGTCCCGAAAGGGACACC ((((((....)))..)))	-8.21 kcal/mol	54.5 °C
GACATGGGAAACCATATC ((.((((....)))).))	-14 kcal/mol	28 °C
GGGAAGGAAACTTCCC ((((((....))))))	-31.8 kcal/mol	58.1 °C
GAGGGCGAAAGCCATCTC ((((((....)))..)))	-16.2 kcal/mol	65.6 °C
GTACTGGGAAACTAGTGC (.(((.(....).))).)	-19.4 kcal/mol	31.2 °C
GATCGGTTTGCCGATC ((((((....))))))	-47.9 kcal/mol	61.6 °C
GGCCTGGGAAACTAGGCC (((((.(....).)))))	-49.7 kcal/mol	59.2 °C
GAGCTCGGAAACGAGCCC (.(((((....))))).)	-7.56 kcal/mol	59.5 °C
GCGTGTCGAAAGACCGC (((.(((....))))))	-33 kcal/mol	67 °C
AGTAGGAAACTACT (((((....)))))	-16.9 kcal/mol	33.2 °C
GCTTAGCGAAAGCTTGGC ((..(((....)))..))	-18.3 kcal/mol	47 °C
GGTTTAGGAAACTAAACC (((((((....)))))))	-54.6 kcal/mol	54.2 °C
GATCATACGATGATC ((((((...))))))	-29.4 kcal/mol	46.9 °C
GATCTATTAGTAGATC ((((((....))))))	-33.8 kcal/mol	44.4 °C
GGAGTTGGAAACAGCTTC (.((.((....)).)).)	-37 kcal/mol	37.1 °C
GATCCTGACGAGGATC ((((((....))))))	-36.4 kcal/mol	56.9 °C
CGCGGACTTCTCCGCG ((((((....))))))	-35.6 kcal/mol	65.9 °C
GCCTAGCGAAAGCGCGGC (((..((....))..)))	-18.5 kcal/mol	61.9 °C
GATCGTGGTTACGATC ((((((....))))))	-40.3 kcal/mol	58.3 °C
GCCCCGCGAAAGCTCGGC (((..((....))..)))	-20.3 kcal/mol	38.8 °C
GTTTCGGGAAACTGAAAC (((((.(....).)))))	-27.5 kcal/mol	46.9 °C
GAGTCGCCGAAAGGCCTC (((..(((....))))))	-12.2 kcal/mol	29.3 °C

Sequence	folding enthalpy [1]	Tm [2]
GCGTATACGAAAGTACGC (((..(((....))))))	-35.4 kcal/mol	51.6 °C
GATCTCTCCTGAGATC ((((((....))))))	-39.3 kcal/mol	55 °C
GCGCACCGAAAGGTCCGC (((.(((....))).)))	-37.8 kcal/mol	55.6 °C
GGAAGTGGAAACACTCCC ((.((((....)))).))	-23 kcal/mol	42.7 °C
GCGACCCTCGC ((((...))))	-20.7 kcal/mol	49.4 °C
GATCAGTTTGCTGATC ((((((....))))))	-44.1 kcal/mol	53.8 °C
GCTGCTGGAAACAGCAAC (.(((((....))))).)	-12.1 kcal/mol	44.3 °C
GTGTATGGAAACATGCAC (((.(((....))).)))	-33.9 kcal/mol	48.9 °C
GATCACTCAGGTGATC ((((((....))))))	-37 kcal/mol	57.4 °C
GTTGATCGAAAGATAAC (((.(((....))))))	-13.3 kcal/mol	28.9 °C
GGCGCCACGAAAGTGGCC (((..(((....))))))	-6.73 kcal/mol	48.8 °C
GTCAGCGGAAACGCTGGC (.(((((....))))).)	-24.6 kcal/mol	63.7 °C
GACGGCGAAAGCCTGGTC ((((((....)))..)))	-15.1 kcal/mol	49.9 °C
GACACCGGAAACGGTGCC (.(((((....))))).)	-13.4 kcal/mol	48.8 °C
GGCAGACGAAAGTCCGCC (((.(((....))).)))	-39.2 kcal/mol	60.2 °C
GGTTGCGGAAACGCGACC (((.(((....))).)))	-37.7 kcal/mol	65.8 °C
GGCTCCTCGAAAGAGGCC (((..(((....))))))	-14 kcal/mol	39.5 °C
GGTTAAGGAAACTTAATC (.(((((....))))).)	-21.7 kcal/mol	31.7 °C
GAGGCGGGAAACCGTCTC (((.(((....))).)))	-38.3 kcal/mol	56.8 °C
GCAGGACGAAAGTCATGC (((.(((....))).)))	-37.9 kcal/mol	66.3 °C
GACTCCCCGAAAGGGGTC (((..(((....))))))	-7.79 kcal/mol	31.4 °C
